Source: ChEMBL document CHEMBL1132449, “Pyrroloquinoxaline derivatives as high-affinity and selective 5-HT(3) receptor agonists: synthesis, further structure-activity relationships, and biological studies” (J Med Chem, 1999)

Tests used:
[1] = molecular target: Serotonin 3 (5-HT3) receptor; assay: Effective concentration against 5-Hydroxytryptamine 3 receptor by measuring [14C]guanidinium uptake on NG108-15 cells.; format: functional, cell-based
[2] = system: NG108-15; assay: The compound was tested for efficacy against 5-Hydroxytryptamine 3 receptor by measuring [14C]guanidinium uptake on NG108-15 cells.; A = Agonist; format: functional, cell-based; details: filed as agonist
How it was run: (§1)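 NG108-15 cells, grown 2 days, were washed in HEPES saline pH 7.4. They were exposed 10 min at 37 °C to buffer (135 mM NaCl, 10 mM guanidinium) with […] [14C]guanidinium, 1 mM 5-HT, […] and/or 8 drug concentrations. Cells were washed in ice-cold choline buffer, dissolved in NaOH and counted by scintillation. Assays run in triplicate.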

[3] = molecular target: T1, Serotonin 3 (5-HT3) receptor (Rattus norvegicus, UniProt P35563+Q9JJ16); assay: Binding affinity against 5-hydroxytryptamine 3 (5-HT3) receptor from rat cortical homogenate using [3H]zacopride as radioligand
T1 sequence (P35563 whole entry): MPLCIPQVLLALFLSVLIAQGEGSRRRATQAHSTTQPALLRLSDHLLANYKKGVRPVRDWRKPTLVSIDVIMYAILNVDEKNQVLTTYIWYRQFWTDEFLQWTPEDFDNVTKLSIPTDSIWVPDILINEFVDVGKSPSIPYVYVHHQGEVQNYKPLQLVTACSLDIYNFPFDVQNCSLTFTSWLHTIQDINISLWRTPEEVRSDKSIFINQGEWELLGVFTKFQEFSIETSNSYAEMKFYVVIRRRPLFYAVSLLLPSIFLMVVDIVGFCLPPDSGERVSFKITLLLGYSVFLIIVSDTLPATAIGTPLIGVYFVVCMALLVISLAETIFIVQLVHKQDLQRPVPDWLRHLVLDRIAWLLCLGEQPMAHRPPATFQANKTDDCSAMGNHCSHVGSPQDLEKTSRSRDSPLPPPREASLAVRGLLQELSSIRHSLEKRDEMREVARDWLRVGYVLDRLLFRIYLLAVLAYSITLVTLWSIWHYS
T1 sequence (Q9JJ16 whole entry): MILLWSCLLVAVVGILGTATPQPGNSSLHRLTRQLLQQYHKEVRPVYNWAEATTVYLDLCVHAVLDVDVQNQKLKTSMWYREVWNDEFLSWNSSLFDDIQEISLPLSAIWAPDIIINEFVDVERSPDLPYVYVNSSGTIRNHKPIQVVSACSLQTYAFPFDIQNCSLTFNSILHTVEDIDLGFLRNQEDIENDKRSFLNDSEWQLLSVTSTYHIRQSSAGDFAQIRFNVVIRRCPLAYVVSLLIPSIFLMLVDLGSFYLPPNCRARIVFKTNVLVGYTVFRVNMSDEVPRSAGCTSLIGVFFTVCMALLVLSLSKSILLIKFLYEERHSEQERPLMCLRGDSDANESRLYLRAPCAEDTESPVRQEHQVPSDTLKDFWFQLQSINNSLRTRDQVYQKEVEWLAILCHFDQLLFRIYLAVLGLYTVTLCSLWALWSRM
How it was run: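 Male rat cortices, stored at -80 °C, were homogenized in ice-cold 25 mM Tris HCl pH 7.4 and spun at 50000g. Membranes were preincubated 10 min at 37 °C, washed, and resuspended with 10 µM pargyline (10 mg tissue/sample). They were incubated with 0.4 nM (final) [3H]zacopride for 30 min at 25 °C, filtered through PEI-treated GF/B and counted. IC50 came from dose-inhibition curves, mean ± SEM of three determinations.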

[4] = molecular target: T1, Serotonin 3 (5-HT3) receptor; assay: The compound was tested for binding affinity against 5-hydroxytryptamine 3 receptor from NG108-15 cells using [3H]zacopride as radioligand; format: cell-based
How it was run: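 NG108-15 cells were grown in DMEM with 10% inactivated FCS plus HAT at 37 °C, 10% CO2, harvested by shaking and pelleted. About 420 000 cells/sample in 50 mM Tris HCl pH 7.5 with 25 mM NaCl were incubated with 0.4 nM (final) [3H]zacopride for 60 min at 25 °C, then filtered and counted. IC50 is mean ± SEM of three determinations.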

[5] = The compound was tested for brain to plasma partition in rat; format: ADME, organism-based; details: brain and plasma, read-out: AUC ratio
How it was run: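 Male CD-COBS rats (175-200 g) received hydrochloride salts in saline i.v. at 5 mg/kg and were killed 60, 120 and 180 min after dosing. Plasma and brain levels were measured by HPLC-UV (254 nm) after liquid-liquid or solid-phase extraction with an internal standard. The ratio is brain-to-plasma AUC_t, 2-3 rats per point.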

[6] = molecular target: 5-hydroxytryptamine receptor 4 (Cavia porcellus, UniProt O70528); assay: The compound was tested for the binding affinity against 5-hydroxytryptamine 4 receptor using [3H]GR-113808 as radioligand
How it was run: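 Male guinea pig striatal membranes, washed and preincubated at 37 °C, were incubated with 0.1 nM (final) [3H]GR113808 for 30 min at 37 °C.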

[7] = system: NG108-15; assay: The compound was tested for efficacy against 5-Hydroxytryptamine 3 receptor by measuring [14C]guanidinium uptake on NG108-15 cells; PA=Partial agonist; format: functional, cell-based; details: filed as partial agonist; how it was run: as §1
[8] = molecular target: T1, Serotonin 3 (5-HT3) receptor; assay: The compound was tested for the binding affinity against 5-hydroxytryptamine 3 receptor using [3H]zacopride as radioligand; format: protein-complex assay
[9] = molecular target: 5-hydroxytryptamine receptor 1B (Rattus norvegicus, UniProt P28564); assay: The compound was tested for the binding affinity against 5-hydroxytryptamine 1B receptor using [3H]5-HT as radioligand
[10] = molecular target: T2, 5-hydroxytryptamine receptor 1A (Rattus norvegicus, UniProt P19327); assay: The compound was tested for the binding affinity against 5-hydroxytryptamine 1A receptor using [3H]8-OH-DPAT as radioligand.
T2 sequence (P19327 whole entry): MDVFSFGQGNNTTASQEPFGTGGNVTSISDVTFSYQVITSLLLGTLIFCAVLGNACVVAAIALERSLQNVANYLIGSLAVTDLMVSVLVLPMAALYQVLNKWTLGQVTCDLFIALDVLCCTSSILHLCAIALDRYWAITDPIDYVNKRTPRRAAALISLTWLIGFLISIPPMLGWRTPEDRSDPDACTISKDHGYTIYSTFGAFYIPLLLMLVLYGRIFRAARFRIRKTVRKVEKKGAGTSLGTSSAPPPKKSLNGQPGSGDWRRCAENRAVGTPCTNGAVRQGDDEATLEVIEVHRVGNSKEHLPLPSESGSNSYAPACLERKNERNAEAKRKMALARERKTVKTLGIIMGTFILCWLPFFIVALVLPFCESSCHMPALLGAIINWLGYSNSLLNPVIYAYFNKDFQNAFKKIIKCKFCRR

[11] = molecular target: T3, 5-hydroxytryptamine receptor 2C (Rattus norvegicus, UniProt P08909); assay: The compound was tested for the binding affinity against 5-hydroxytryptamine 2C receptor using [3H]mesulergine as radioligand
T3 sequence (P08909 whole entry): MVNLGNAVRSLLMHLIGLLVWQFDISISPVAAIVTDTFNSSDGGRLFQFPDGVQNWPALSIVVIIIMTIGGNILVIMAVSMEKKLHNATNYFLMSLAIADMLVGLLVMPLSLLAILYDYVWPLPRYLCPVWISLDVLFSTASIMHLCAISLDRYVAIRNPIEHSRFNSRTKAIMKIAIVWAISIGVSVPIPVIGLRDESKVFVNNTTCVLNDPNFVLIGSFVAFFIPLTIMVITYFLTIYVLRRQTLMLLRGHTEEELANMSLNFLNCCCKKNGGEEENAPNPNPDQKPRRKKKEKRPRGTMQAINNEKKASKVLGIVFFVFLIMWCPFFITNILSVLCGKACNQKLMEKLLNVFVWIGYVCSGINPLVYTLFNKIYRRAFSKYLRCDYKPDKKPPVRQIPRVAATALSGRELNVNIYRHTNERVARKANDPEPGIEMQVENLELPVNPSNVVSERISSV

[12] = molecular target: 5-hydroxytryptamine receptor 2A (Rattus norvegicus, UniProt P14842); assay: The compound was tested for the binding affinity against 5-hydroxytryptamine 2A receptor using [3H]ketanserin as radioligand
Sequence of 5-hydroxytryptamine receptor 2A (P14842 whole entry): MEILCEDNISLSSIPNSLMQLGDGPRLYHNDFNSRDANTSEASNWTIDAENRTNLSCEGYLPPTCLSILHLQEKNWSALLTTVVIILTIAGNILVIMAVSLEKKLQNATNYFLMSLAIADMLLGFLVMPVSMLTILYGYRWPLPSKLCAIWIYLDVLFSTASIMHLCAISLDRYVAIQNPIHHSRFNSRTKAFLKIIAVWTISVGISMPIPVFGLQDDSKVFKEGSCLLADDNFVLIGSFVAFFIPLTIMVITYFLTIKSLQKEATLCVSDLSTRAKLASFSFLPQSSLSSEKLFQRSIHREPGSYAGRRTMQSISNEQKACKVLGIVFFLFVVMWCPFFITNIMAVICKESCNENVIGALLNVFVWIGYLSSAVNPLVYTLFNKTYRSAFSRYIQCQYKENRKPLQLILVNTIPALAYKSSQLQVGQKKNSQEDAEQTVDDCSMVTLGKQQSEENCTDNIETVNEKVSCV

Sequence of 5-hydroxytryptamine receptor 1B (P28564 whole entry): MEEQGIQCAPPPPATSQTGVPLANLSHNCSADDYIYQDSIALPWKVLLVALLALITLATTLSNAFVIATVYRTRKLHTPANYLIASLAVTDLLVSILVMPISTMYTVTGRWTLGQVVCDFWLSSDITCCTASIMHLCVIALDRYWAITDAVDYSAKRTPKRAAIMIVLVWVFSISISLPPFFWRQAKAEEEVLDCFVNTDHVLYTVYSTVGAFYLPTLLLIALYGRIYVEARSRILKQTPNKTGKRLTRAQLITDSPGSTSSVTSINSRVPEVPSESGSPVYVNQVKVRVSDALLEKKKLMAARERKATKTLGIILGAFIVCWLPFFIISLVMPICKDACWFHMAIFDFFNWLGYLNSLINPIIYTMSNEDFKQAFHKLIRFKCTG
Sequence of 5-hydroxytryptamine receptor 4 (O70528 whole entry): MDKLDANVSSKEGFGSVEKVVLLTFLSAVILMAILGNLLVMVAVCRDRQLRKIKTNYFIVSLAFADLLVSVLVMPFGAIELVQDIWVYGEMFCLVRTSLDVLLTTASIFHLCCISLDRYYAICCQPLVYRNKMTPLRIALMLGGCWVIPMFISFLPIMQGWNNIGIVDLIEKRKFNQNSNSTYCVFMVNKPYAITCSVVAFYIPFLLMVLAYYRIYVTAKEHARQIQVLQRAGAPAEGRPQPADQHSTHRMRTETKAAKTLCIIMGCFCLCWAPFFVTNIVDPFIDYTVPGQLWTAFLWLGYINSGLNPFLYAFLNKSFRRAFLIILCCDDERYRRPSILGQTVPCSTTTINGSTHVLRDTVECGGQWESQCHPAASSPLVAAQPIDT

Structure (SMILES) | IC50 [3] | also measured
Cc1cccc2nc(N3CCN(Cc4ccc(Br)s4)CC3)c3cccn3c12 | 104 nM | –
CN1CCN(c2nccn3cccc23)CC1 | 1930 nM | –
Fc1cccc2nc(N3CCN(Cc4ccc5ccccc5c4)CC3)c3cccn3c12 | 780 nM | Kp [5]: 2.8
CN1CCN(c2nc3cccnc3n3ccnc23)CC1 | 6.6 nM | –
OCCN1CCN(c2nc3cccnc3n3ccnc23)CC1 | 38 nM | –
c1cnc2nc(N3CCNCC3)c3cccn3c2c1 | 3.1 nM | –
Cc1cccc2nc(N3CCN(Cc4ccccc4)CC3)c3cccn3c12 | 8.8 nM | EC50 [1]: 12 nM; Efficacy [2]: Agonist
N#CCN1CCN(c2nc3cccc(F)c3n3cccc23)CC1 | 3800 nM | Kp [5]: 0.1
c1ccc(CN2CCN(c3nc4ncccc4n4cccc34)CC2)cc1 | 2.2 nM | EC50 [1]: 4.2 nM; Kp [5]: 2.1; Ki [6]: > 10000 nM; Efficacy [7]: Partial agonist; Ki [8]: 2 nM; Ki [9]: > 10000 nM; Ki [10]: > 10000 nM; Ki [11]: > 10000 nM; Ki [12]: 794 nM
Fc1cccc2nc(N3CCN(Cc4cccs4)CC3)c3cccn3c12 | 60 nM | –
O=C(O)CN1CCN(c2nc3cccc(F)c3n3cccc23)CC1 | 920 nM | –

More lines, main results first:

IC50 [3] | Structure (SMILES) | also measured
2.6 nM | OCCN1CCN(c2nc3cc(F)ccc3n3cccc23)CC1 | EC50 [1]: 2.4 nM; Efficacy [2]: Agonist
1 nM | CN1CCN(c2nc3cccnc3n3cccc23)CC1 | IC50 [4]: 5.4 nM
12 nM | Fc1ccc2c(c1)nc(N1CCN(Cc3cccs3)CC1)c1cccn12 | –
148 nM | Fc1ccc2c(c1)nc(N1CCN(Cc3ccc(Br)o3)CC1)c1cccn12 | –
113 nM | Cc1cc2nc(N3CCNCC3)c3cccn3c2cc1C | –
44 nM | Cc1cc2nc(N3CCN(Cc4ccccc4)CC3)c3cccn3c2cc1C | –
97 nM | CN1CCN(c2nc3cc(Cl)c(Cl)cc3n3cccc23)CC1 | –
0.67 nM | CN1CCN(c2nc3cc(O)ccc3n3cccc23)CC1 | EC50 [1]: 1.6 nM; Efficacy [2]: Agonist
5.2 nM | CN1CCN(c2nc3cc(F)ccc3n3ccnc23)CC1 | EC50 [1]: 7.2 nM; Efficacy [2]: Agonist
